Test results published in ChEMBL document CHEMBL4033640, “Design, synthesis and biological evaluation of 3-substituted-2-oxindole hybrid derivatives as novel anticancer agents” (Eur J Med Chem, 2017).
Active and inactive are the calls of the source. The rule behind the calls is not given here.

Legend:
[1] = molecular target: T1, Serine/threonine-protein kinase Nek2 (Homo sapiens) (UniProt P51955); assay: Inhibition of recombinant human full-length N-terminal GST-tagged NEK2 expressed in baculovirus infected Sf9 insect cells at 1 uM using MBP as substrate after 30 mins by ADP-Glo reagent based luminescence assay
T1 sequence (whole entry): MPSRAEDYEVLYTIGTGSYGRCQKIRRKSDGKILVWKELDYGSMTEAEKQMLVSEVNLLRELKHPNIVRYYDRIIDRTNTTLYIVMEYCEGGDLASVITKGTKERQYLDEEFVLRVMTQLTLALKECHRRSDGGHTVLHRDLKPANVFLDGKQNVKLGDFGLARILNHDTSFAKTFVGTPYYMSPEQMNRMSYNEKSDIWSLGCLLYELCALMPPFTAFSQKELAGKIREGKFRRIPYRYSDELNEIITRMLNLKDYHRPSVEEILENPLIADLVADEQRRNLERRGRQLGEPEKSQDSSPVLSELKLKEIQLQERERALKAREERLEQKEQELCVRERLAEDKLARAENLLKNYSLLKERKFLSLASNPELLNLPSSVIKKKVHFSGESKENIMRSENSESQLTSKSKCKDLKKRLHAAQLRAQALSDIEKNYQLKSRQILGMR
Method in brief: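 Nek2 activity measured with the bioluminescent ADP-Glo kinase assay, compounds at 1 µM final concentration. Percentage inhibition given as means ± SEM of two independent experiments performed in duplicate.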

HeLa [2] = assay: Antiproliferative activity against human HeLa cells after 72 hrs by MTT assay; assay type: functional, cell-based
Method in brief: (§1)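 Cells grown in DMEM with 10% FBS, penicillin G and streptomycin. 8 × 10³ cells per well, incubated overnight at 37 °C in 5% CO₂, then exposed to graded compound concentrations (from 10 mM DMSO stocks) in triplicate for 72 h. Viability measured by MTT. IC50 taken from dose-response curves, given as mean ± SE of at least three independent experiments run in triplicate.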

HL-60 = assay: Antiproliferative activity against human HL60 cells after 72 hrs by MTT assay; assay type: functional, cell-based; settings: HL-60, 72 h
MCF7 = assay: Antiproliferative activity against human MCF7 cells after 72 hrs by MTT assay; assay type: functional, cell-based; settings: MCF7, 72 h; method in brief: as §1
CCRF-CEM = assay: Antiproliferative activity against human CCRF-CEM cells after 72 hrs by MTT assay; assay type: functional, cell-based
Jurkat [3] = assay: Antiproliferative activity against human Jurkat cells after 72 hrs by MTT assay; assay type: functional, cell-based
Method in brief: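 Cells exposed to graded compound concentrations (from 10 mM DMSO stocks) in triplicate for 72 h at 37 °C. Viability measured by MTT. IC50 taken from dose-response curves, given as mean ± SE of at least three independent experiments run in triplicate.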

HT-29 = assay: Antiproliferative activity against human HT-29 cells after 72 hrs by MTT assay; assay type: functional, cell-based; settings: HT-29, 72 h; method in brief: as §1
RS4-11 = assay: Antiproliferative activity against human RS4:11 cells after 72 hrs by MTT assay; assay type: functional, cell-based; settings: RS4-11, 72 h
HeLa [4] = assay: Induction of apoptosis in human HeLa cells assessed as cleaved caspase-9 expression at 0.5 to 1 uM after 24 hrs by Western blot analysis; assay type: functional, cell-based
Method in brief: (§2)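 HeLa cells treated for 24 h and washed in ice-cold PBS. Cells lysed on ice for 30 min and lysate cleared at 15000 x g. 10 μg protein resolved by SDS-PAGE (7.5–15%) and blotted. Membranes blocked with 3% BSA, probed with antibodies to caspase-9 or γH2AX, detected by ECL. Bands quantified and normalized to β-actin, mean±SD of two gels.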

HeLa [5] = assay: Antiproliferative activity against human HeLa cells at 1 uM after 48 hrs in presence of 100 uM TOC by annexin-V staining based assay; assay type: functional, cell-based
Method in brief: (§3)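 HeLa cells treated with compound at 1.0 µM for 48 h together with 100 µM N-acetyl-L-cysteine or DL-α-tocopherol acetate. Cell death measured by annexin-V assay with flow cytometry. Means ± S.E.M. of three independent experiments.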

HeLa [6] = assay: Induction of mitochondrial membrane depolarization in human HeLa cells at 0.5 to 1 uM after 12 to 24 hrs JC-1 staining based flow cytometry; assay type: functional, cell-based
Method in brief: (§4)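 Cells treated at the indicated concentrations for the indicated times (12 and 24 h). Stained with JC-1 and analyzed by flow cytometry for dissipation of mitochondrial membrane potential.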

PBL [7] = assay: Cytotoxicity against resting human PBL assessed as reduction in cell viability after 72 hrs by MTT assay; assay type: cell-based
Method in brief: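 PBL isolated from healthy donors' buffy coats by density-gradient centrifugation and held overnight in RPMI-1640 with 10% FBS. Non-adherent cells without PHA resuspended at 5 × 10⁵ cells/mL and treated for 72 h. Viability read by MTT. IC50 reported as mean ± SEM of two separate experiments.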

HeLa [8] = assay: Cell cycle arrest in human HeLa cells assessed as decrease in G1 phase at 1 uM after 24 hrs by propidium iodide staining based flow cytometry; assay type: functional; design: scale not given: the % may be the effect or the level left
Method in brief: (§5)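 5 × 10⁵ HeLa cells treated for 24 h at the indicated concentrations, then fixed in ice-cold 70% ethanol. Lysis buffer with RNase A and 0.1% Triton X-100 applied, cells stained with PI, and DNA content read by flow cytometry to give percentage of cells in each phase.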

HeLa [9] = assay: Induction of DNA damage in human HeLa cells assessed as increase in gamma-H2AX level at 0.5 to 1 uM after 24 hrs by Western blot analysis; assay type: functional, cell-based; method in brief: as §2
PBL [10] = assay: Cytotoxicity against PHA-stimulated human PBL assessed as reduction in cell viability after 72 hrs by MTT assay; assay type: cell-based
Method in brief: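 PBL isolated from healthy donors' buffy coats by density-gradient centrifugation and held overnight in RPMI-1640 with 10% FBS. Non-adherent cells resuspended at 5 × 10⁵ cells/mL with 2.5 μg/mL PHA and given graded compound concentrations. Viability read by MTT after 72 h. IC50 reported as mean ± SEM of two separate experiments.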

Jurkat [11] = assay: Induction of GSH depletion in human Jurkat cells at 0.5 to 10 uM after 30 mins by CMFDA-probe based flow cytometry; assay type: functional, cell-based; settings: in the assay text read “after 12 to 24 hrs” for “after 30 mins”
Method in brief: (§6)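 Cells treated with compound for 12–24 h, harvested, then loaded with 5 µM CMFDA at 37 °C for 30 min. GSH-dependent fluorescence measured by flow cytometry. Means ± S.E.M. of three independent experiments.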

HeLa [12] = assay: Antiproliferative activity against human HeLa cells at 1 uM after 48 hrs in presence of 100 uM NAC by annexin-V staining based assay; assay type: functional, cell-based; method in brief: as §3
HeLa [13] = assay: Induction of GSH depletion in human HeLa cells at 0.5 to 10 uM after 30 mins by CMFDA-probe based flow cytometry; assay type: functional, cell-based; settings: in the assay text read “after 12 to 24 hrs” for “after 30 mins”; method in brief: as §6
Jurkat [14] = assay: Induction of mitochondrial membrane depolarization in human Jurkat cells at 10 to 100 nM after 12 to 24 hrs JC-1 staining based flow cytometry; assay type: functional, cell-based; method in brief: as §4
Jurkat [15] = assay: Induction of apoptosis in human Jurkat cells at 100 nM after 24 to 48 hrs by annexin-V/FITC propidium iodide staining based flow cytometry; assay type: functional, cell-based
Method in brief: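 Cells treated with compound at the indicated concentrations for 24 or 48 h, then double-stained with annexin V-FITC and PI. Phosphatidylserine exposure measured by flow cytometry. Means ± SEM of three independent experiments.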

HeLa [16] = assay: Cell cycle arrest in human HeLa cells assessed as decrease in G1 phase at 0.5 to 1 uM after 24 hrs by propidium iodide staining based flow cytometry; assay type: functional; method in brief: as §5

| Compound | inhibition [1] [%] | IC50 (HeLa [2]) [nM] | IC50 (HL-60) [nM] | IC50 (MCF7) [nM] | IC50 (CCRF-CEM) [nM] | IC50 (Jurkat [3]) [nM] | IC50 (HT-29) [nM] | IC50 (RS4-11) [nM] | other results |
| --- | --- | --- | --- | --- | --- | --- | --- | --- | --- |
| C=C(Br)C(=O)Nc1ccc2c(c1)/C(=C/c1ccc(C)s1)C(=O)N2 | 5 to 20 | 1600 | 24 | 3000 | 9 | 360 | 560 | 50 |  |
| C=C(Br)C(=O)Nc1ccc2c(c1)/C(=C\c1sccc1C)C(=O)N2 | 5 to 20 | 450 | 39 | 2300 | 0.9 | 40 | 330 | 4 | Activity (HeLa [4]): Active; Activity (HeLa [5]): inactive; Activity (HeLa [6]): Active; IC50 (PBL [7]): 450 nM; Activity (HeLa [8]): 20%; Activity (HeLa [9]): Active; IC50 (PBL [10]): 1220 nM; Activity (Jurkat [11]): Active; Activity (HeLa [12]): Active; Activity (HeLa [13]): Active; Activity (Jurkat [14]): Active; Activity (Jurkat [15]): Active |
| C=C(Br)C(=O)Nc1ccc2c(c1)/C(=C/c1cccs1)C(=O)N2 | 5 to 20 | 1700 | 230 | 1700 | 35 | 210 | 240 | 2 |  |
| C=C(Br)C(=O)Nc1ccc2c(c1)/C(=C\c1ccc(C)s1)C(=O)N2 | 5 to 20 | 2000 | 12 | 4400 | 1 | 150 | 300 | 20 |  |
| C=C(Br)C(=O)Nc1ccc2c(c1)CC(=O)N2 | 5 to 20 | 4500 | 350 | 3300 | 220 | 1100 | 4400 | 220 |  |
| C=C(Br)C(=O)Nc1ccc2c(c1)/C(=C\c1ccsc1)C(=O)N2 | 5 to 20 | 2600 | 770 | 2100 | 6 | 56 | 310 | 190 |  |
| C=C(Br)C(=O)Nc1ccc2c(c1)/C(=C/c1ccsc1)C(=O)N2 | 5 to 20 | 3500 | 350 | 2800 | 4 | 190 | 600 | 190 |  |
| C=C(Br)C(=O)Nc1ccc2c(c1)/C(=C\c1cccs1)C(=O)N2 | 5 to 20 | 1800 | 15 | 2300 | 10 | 16 | 5500 | 30 |  |
| Nc1ccc2c(c1)C(=Cc1ccsc1)C(=O)N2 |  |  |  |  | > 10000 |  |  | > 10000 |  |
| C#CC(=O)Nc1ccc2c(c1)/C(=C/c1ccc[nH]1)C(=O)N2 | 5 to 20 | 4400 | 5800 | 3700 | 50 | 340 | 2300 | 70 | Activity (HeLa [16]): inactive |
| C=C(Br)C(=O)Nc1ccc2c(c1)/C(=C/c1ccc[nH]1)C(=O)N2 | 50 | 500 | 140 | 700 | 3 | 110 | 800 | 1 | Activity (HeLa [4]): Active; Activity (HeLa [5]): inactive; Activity (HeLa [6]): Active; IC50 (PBL [7]): 1500 nM; Activity (HeLa [8]): 20%; Activity (HeLa [9]): Active; IC50 (PBL [10]): 830 to 850 nM; Activity (Jurkat [11]): Active; Activity (HeLa [12]): Active; Activity (HeLa [13]): Active; Activity (Jurkat [14]): Active; Activity (Jurkat [15]): Active |
| C=C(Br)C(=O)Nc1ccc2c(c1)/C(=C/c1sccc1C)C(=O)N2 | 5 to 20 | 420 | 13 | 2600 | 0.5 | 30 | 1200 | 0.4 |  |
